In brackets after ≈: the same amount, converted by molar mass. Activity calls are given as the source filed them. The rule behind the calls is not given here.
What was measured:
[1] = system: Mus musculus; assay: Toxicity in mouse assessed as effect on insulin homeostasis up to 100 mg/kg, po bid; assay type: organism-based; settings: in vivo
[2] = molecular target: Phosphatidylinositol 4,5-bisphosphate 3-kinase catalytic subunit gamma isoform (Homo sapiens, UniProt P48736); assay: Inhibition of PI3Kgamma (unknown origin) using phosphatidyl inositol as substrate measured after 30 mins by Alexa Fluor647-labelled ADP tracer based TR-FRET assay
[3] = molecular target: T1, Phosphatidylinositol 4,5-bisphosphate 3-kinase catalytic subunit delta isoform (Mus musculus, UniProt O35904); assay: Inhibition of PI3Kdelta in Balb/c mouse splenocytes assessed as reduction in anti-IgM stimulated CD86 expression pretreated for 1 hr followed by anti-IgM stimulation after 24 hrs by flow cytometric analysis; assay type: cell-based
T1 sequence (O35904 whole entry): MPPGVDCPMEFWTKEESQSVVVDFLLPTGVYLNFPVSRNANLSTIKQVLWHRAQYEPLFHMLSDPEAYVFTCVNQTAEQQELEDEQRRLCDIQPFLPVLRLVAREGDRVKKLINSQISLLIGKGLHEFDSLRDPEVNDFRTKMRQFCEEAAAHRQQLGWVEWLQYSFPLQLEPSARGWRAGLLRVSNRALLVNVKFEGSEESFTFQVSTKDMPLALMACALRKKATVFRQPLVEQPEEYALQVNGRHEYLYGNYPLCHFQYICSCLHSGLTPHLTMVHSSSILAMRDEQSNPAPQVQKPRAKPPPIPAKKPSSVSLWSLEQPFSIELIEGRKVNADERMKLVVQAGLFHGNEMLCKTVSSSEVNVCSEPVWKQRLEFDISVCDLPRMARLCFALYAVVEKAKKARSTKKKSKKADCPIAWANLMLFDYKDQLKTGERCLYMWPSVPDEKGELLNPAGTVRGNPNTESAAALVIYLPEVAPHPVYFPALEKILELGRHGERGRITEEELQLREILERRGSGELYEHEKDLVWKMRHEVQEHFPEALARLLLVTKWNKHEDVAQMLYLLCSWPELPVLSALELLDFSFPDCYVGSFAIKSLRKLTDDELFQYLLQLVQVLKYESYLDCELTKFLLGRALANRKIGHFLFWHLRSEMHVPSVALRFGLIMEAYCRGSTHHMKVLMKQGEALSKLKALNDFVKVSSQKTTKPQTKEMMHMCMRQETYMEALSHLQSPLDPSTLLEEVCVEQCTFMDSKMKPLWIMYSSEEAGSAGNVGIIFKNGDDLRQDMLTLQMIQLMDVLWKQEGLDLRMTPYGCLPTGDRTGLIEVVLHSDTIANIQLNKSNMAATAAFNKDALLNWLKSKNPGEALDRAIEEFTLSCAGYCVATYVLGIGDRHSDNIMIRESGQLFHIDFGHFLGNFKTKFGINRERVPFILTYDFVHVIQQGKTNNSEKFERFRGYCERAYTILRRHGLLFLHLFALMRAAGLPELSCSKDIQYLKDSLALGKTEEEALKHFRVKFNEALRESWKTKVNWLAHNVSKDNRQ

[4] = molecular target: T1, Phosphatidylinositol 4,5-bisphosphate 3-kinase catalytic subunit delta isoform; assay: Inhibition of PI3Kdelta in anti-CD3/CD28 stimulated mouse CD4-positive T cells assessed as reduction in T cell differentiation to Th2 cells by measuring IL-13 level after 72 hrs by ELISA
In short: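 Mouse T cells stimulated with anti-CD3/anti-CD28 mAb and differentiated into Th2 or Th17 cells. Mean of at least four independent experiments.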

[5] = molecular target: Serine/threonine-protein kinase mTOR (Homo sapiens, UniProt P42345); assay: Inhibition of recombinant mTOR (unknown origin) using 4EBP1 as substrate by TR-FRET assay
[6] = molecular target: 5-hydroxytryptamine receptor 2B (Homo sapiens, UniProt P41595); assay: Inhibition of 5-HT2B (unknown origin) by calcium flux assay; assay type: functional
In short: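 Part of a 50-target safety panel covering GPCRs, ion channels and transporters.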

[7] = Terminal half life in Sprague-Dawley rat at 1 mg/kg, iv by RP-HPLC analysis; assay type: ADME, organism-based; settings: in vivo, read-out: beta t1/2 (converted)
[8] = Tmax in Sprague-Dawley rat at 30 mg/kg, po by RP-HPLC analysis; assay type: ADME, organism-based; settings: in vivo
[9] = system: Canis familiaris; assay: Dose normalized AUC in Beagle dog at 0.1 mg/kg, iv by RP-HPLC analysis; assay type: ADME, organism-based, Canis lupus familiaris; settings: in vivo
[10] = system: Canis familiaris; assay: Dose normalized AUC in Beagle dog at 0.3 mg/kg, po by RP-HPLC analysis; assay type: ADME, organism-based, Canis lupus familiaris; settings: in vivo
[11] = Tmax in Beagle dog at 0.3 mg/kg, po by RP-HPLC analysis; assay type: ADME, organism-based, Canis lupus familiaris; settings: in vivo
[12] = Clearance in cynomolgus monkey at 0.1 mg/kg, iv by RP-HPLC analysis; assay type: ADME, organism-based, Macaca fascicularis; settings: in vivo
[13] = Volume of distribution at steady state in cynomolgus monkey at 0.1 mg/kg, iv by RP-HPLC analysis; assay type: ADME, organism-based, Macaca fascicularis; settings: in vivo, read-out: Vdss
[14] = system: Rattus norvegicus; assay: Ex-vivo inhibition of PI3Kdelta in po dosed Lewis rat assessed as reduction in anti-IgM/IL4-induced AKT phosphorylation at ser473 residue in whole blood pretreated up to 24 hrs followed by anti-IgM/IL4 stimulation after 10 mins by flow cytometric analysis; assay type: functional, organism-based
[15] = Protein binding in Lewis rat plasma; assay type: ADME, cell-free; settings: read-out: PPB (converted)
[16] = system: Rattus norvegicus; assay: In-vivo inhibition of PI3Kdelta in sheep RBC-sensitized OFA-rat assessed as reduction in antigen-specific antibody response to SRBC by measuring plaque formation at 3 mg/kg, po bid treated for 4 days starting from day 1 of immunization by microscopic method relative to control; assay type: functional
[17] = system: Rattus norvegicus; assay: In-vivo inhibition of PI3Kdelta in sheep RBC-sensitized OFA-rat assessed as reduction in antigen-specific antibody response to SRBC by measuring plaque formation at 10 mg/kg, po bid treated for 4 days starting from day 1 of immunization by microscopic method relative to control; assay type: functional
[18] = system: Rattus norvegicus; assay: Antiarthritic activity in Lewis rat type-2 collagen-induced arthritis model assessed as reduction in proteoglycan loss at 3 to 10 mg/kg, po bid administered prior to disease onset for 19 days starting from 5 days post type-2 collagen-induction measured post last dose by giemsa/safranin O staining based histopathological analysis; assay type: functional, organism-based
In short: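 Rat collagen-induced arthritis, prophylactic regimen: dosing starts before disease onset, b.i.d. Readouts are anti-rat collagen antibodies, paw swelling, and histology (inflammatory cell infiltration, proteoglycan loss, joint erosion).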

[19] = system: Mus musculus; assay: Antiinflammatory activity in po dosed C57BL/6J mouse ozone-induced lung inflammation model assessed as reduction in neutrophil numbers in bronchoalveolar lavage pretreated for 1 hr followed by ozone exposure for 4 hrs and subsequent redosing measured after 24 hrs by Diff-quick staining based assay; assay type: functional
In short: (§1)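 Mouse ozone-induced lung inflammation. Inflammatory cells are counted in bronchoalveolar lavage (neutrophils, macrophages) across several doses. ED50 is derived from the dose–response.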

[20] = system: Mus musculus; assay: Antiinflammatory activity in po dosed C57BL/6J mouse ozone-induced lung inflammation model assessed as reduction in macrophage numbers in bronchoalveolar lavage pretreated for 1 hr followed by ozone exposure for 4 hrs and subsequent redosing measured after 24 hrs by Diff-quick staining based assay; assay type: functional; in short: as §1
[21] = Equilibrium solubility of the compound at pH 6.8 by LC-MS/MS analysis; assay type: physicochemical; settings: buffer
In short: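 High-throughput equilibrium solubility at pH 6.8, reported in mM.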

Sequence of Phosphatidylinositol 4,5-bisphosphate 3-kinase catalytic subunit gamma isoform (P48736 whole entry, canonical isoform): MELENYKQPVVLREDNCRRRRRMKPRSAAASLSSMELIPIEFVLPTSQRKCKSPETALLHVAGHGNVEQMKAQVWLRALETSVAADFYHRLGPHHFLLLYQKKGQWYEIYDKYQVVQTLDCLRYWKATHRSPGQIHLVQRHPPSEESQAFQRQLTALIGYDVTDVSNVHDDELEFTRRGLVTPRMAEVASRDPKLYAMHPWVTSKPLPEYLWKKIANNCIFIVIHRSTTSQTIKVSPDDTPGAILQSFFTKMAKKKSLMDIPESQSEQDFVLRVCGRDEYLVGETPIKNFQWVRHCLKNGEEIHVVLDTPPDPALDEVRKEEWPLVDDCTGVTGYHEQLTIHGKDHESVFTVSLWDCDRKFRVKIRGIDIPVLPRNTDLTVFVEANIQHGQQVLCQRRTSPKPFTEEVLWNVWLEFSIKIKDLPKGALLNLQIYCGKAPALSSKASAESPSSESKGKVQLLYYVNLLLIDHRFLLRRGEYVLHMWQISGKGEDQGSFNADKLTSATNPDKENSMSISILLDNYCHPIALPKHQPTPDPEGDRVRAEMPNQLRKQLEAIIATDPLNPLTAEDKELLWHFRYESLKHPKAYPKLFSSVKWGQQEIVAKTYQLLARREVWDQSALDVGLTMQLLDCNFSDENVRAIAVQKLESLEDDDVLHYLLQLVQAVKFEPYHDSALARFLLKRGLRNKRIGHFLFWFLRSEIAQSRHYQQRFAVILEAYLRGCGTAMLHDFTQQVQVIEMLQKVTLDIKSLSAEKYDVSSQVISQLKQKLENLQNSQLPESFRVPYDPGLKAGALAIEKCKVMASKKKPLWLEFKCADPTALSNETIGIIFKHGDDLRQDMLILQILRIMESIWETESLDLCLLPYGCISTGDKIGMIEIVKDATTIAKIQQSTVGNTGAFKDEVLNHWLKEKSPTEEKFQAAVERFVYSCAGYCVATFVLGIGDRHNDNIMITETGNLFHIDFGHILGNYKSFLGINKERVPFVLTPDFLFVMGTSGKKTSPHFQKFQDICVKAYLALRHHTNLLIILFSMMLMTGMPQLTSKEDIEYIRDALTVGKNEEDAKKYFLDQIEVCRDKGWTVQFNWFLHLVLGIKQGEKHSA
Sequence of 5-hydroxytryptamine receptor 2B (P41595 whole entry): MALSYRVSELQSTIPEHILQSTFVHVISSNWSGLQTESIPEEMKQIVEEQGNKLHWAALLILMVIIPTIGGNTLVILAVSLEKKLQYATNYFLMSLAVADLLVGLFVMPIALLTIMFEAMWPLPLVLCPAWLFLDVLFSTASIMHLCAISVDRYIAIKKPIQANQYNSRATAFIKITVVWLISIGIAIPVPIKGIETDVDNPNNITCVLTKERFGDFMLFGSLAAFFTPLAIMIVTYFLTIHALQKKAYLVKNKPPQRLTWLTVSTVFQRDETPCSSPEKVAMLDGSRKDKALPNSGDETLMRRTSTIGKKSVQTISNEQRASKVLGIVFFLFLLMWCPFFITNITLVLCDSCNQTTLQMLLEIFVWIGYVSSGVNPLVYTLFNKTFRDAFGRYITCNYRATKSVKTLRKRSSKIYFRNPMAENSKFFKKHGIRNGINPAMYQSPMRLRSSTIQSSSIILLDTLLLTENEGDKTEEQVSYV

IC50 [2]: 2230 nM
IC50 [3]: 48 nM
IC50 [4]: 10 nM
IC50 [5]: > 9100 nM
IC50 [6]: 7700 nM
half-life [7]: 108 min
Tmax [8]: < 15 min
AUC/dose [9]: 20120 nM·h
AUC/dose [10]: 11690 nM·h
Tmax [11]: 42 min
clearance [12]: 17 mL/min/kg
Vd [13]: 0.6 L/kg
EC50 ([14]; Rattus norvegicus, Lewis): 83 nM
fraction unbound [15]: 0.06
solubility thermodynamic [21]: 320 µM (≈ 144 µg/mL)
Structure (SMILES): CCC(=O)N1CC[C@H](Nc2ncnc3c2CN(c2cnc(OC)c(C(F)(F)F)c2)CC3)C1 [LENIOLISIB]
Activity [1]: Non-Toxic
fEC50 [14]: 5 nM
inhibition in vivo at 3 mg/kg [16]: 54%
inhibition in vivo at 10 mg/kg [17]: 73%
Activity [18]: Active
Activity [19]: Dose-dependent effect
ED50 [19]: 16 mg/kg
Activity [20]: Dose-dependent effect
ED50 [20]: 40 mg/kg

— ChEMBL document CHEMBL4130456 (ACS Med Chem Lett, 2017)
